Published values from different studies.
Each line is one published result; the experiments were not run side by side.
Organism: Pseudomonas aeruginosa
Read-out: microbial growth

Compound | test | system | conditions | MIC
CN(C)[C@@H]1C(O)=C(C(N)=O)C(=O)[C@@]2(O)C(O)=C3C(=O)c4c(cc5ccc(-c6ccccc6)cc5c4O)C[C@H]3C[C@@H]12 | broth dilution | ATCC27853 |  | 32 µg/mL
Fc1ccc(NCc2ccc(Oc3ccccn3)cc2)cc1 |  |  |  | > 12.5 µg/mL
Cc1cc(C#N)ccc1C(=O)Nc1ccc(C(=O)N[C@@H](CC(N)=O)C(=O)Nc2ccc(C(=O)Nc3ccc(C(=O)Nc4ccc(C(=O)O)cc4)c(O)c3OC(C)C)cc2)cc1 |  | PA14 |  | 8 µg/mL
Clc1ccc(NCc2ccc(Oc3ccccn3)cc2)cc1 |  |  |  | > 25 µg/mL
CN(C)[C@@H]1C(O)=C(C(N)=O)C(=O)[C@@]2(O)C(O)=C3C(=O)c4c(O)cccc4[C@@](C)(O)[C@H]3C[C@@H]12 |  | ATCC27853 |  | 8 µg/mL
CCCCCCC/C=C/C(=O)N1C(=O)/C(=C(\O)c2ccncc2)C(=O)C1CC(C)C (stereo not shown) |  | PA01 |  | > 200 µg/mL
COc1c(C)c(OC)c2c(c1C)OC(c1ccccc1)CC2=O (stereo not shown) | broth dilution | ATCC27853 |  | 5000 µg/mL
C[C@@H](O)[C@H]1C(=O)N2C(C(=O)O)=C(S[C@@H]3CN[C@H](C(=O)N(C)C)C3)[C@H](C)[C@H]12 | broth dilution | ATCC27853 |  | 0.25 µg/mL
CC(C)OCCNc1nc(Cl)c2c(c1O)C(=O)C1=C(O)[C@]3(O)C(=O)C(C(N)=O)=C(O)[C@@H](N(C)C)[C@@H]3C[C@@H]1C2.Cl.Cl.Cl | broth dilution | ATCC27853 |  | > 32 µg/mL
CC(C)Oc1c(NC(=O)c2ccc(NC(=O)[C@H](CC(N)=O)NC(=O)c3ccc(NC(=O)c4ccc(C#N)c(F)c4)cc3)cc2)ccc(C(=O)Nc2ccc(C(=O)O)cc2)c1O |  | PA14 |  | 8 µg/mL
CC1(C)S[C@@H]2[C@H](NC(=O)C(C(=O)O)c3ccccc3)C(=O)N2[C@H]1C(=O)O (stereo partly shown) | broth dilution |  | clinical isolate | > 200 µM
CN(C)CC(C)(C)CNc1nc(Cl)c2c(c1O)C(=O)C1=C(O)[C@]3(O)C(=O)C(C(N)=O)=C(O)[C@@H](N(C)C)[C@@H]3C[C@@H]1C2.Cl | broth dilution | ATCC27853 |  | 32 µg/mL
Cn1c(SCc2ccc(Cl)cc2)nnc1-c1cncc(C#Cc2ccccc2)c1 |  |  |  | ≥ 20 µg/mL
CC(C)Oc1c(NC(=O)c2ccc(NC(=O)[C@H](CC(N)=O)NC(=O)c3ccc(NC(=O)c4ccccc4)cc3)cc2)ccc(C(=O)Nc2ccc(C(=O)O)cc2)c1O |  | PA14 |  | > 64 µg/mL
O=C1NN=C(N=Cc2ccc(O)c(O)c2)C1=NNn1c(-c2ccccc2)nc2ccccc2c1=O | broth dilution |  | 24 h | 53.5 µM
CC(C)Oc1c(NC(=O)c2ccc(NC(=O)[C@H](CC(N)=O)NC(=O)c3ccc(NC(=O)c4cccc(N)c4)cc3)cc2)ccc(C(=O)Nc2ccc(C(=O)O)cc2)c1O |  | PA14 |  | > 64 µg/mL
CCN1CCN(C(=O)N[C@@H](C(=O)N[C@@H]2C(=O)N3[C@@H]2SC(C)(C)[C@@H]3C(=O)O)c2ccccc2)C(=O)C1=O |  |  |  | 12.5 µg/mL
CN(C)[C@@H]1C(O)=C(C(N)=O)C(=O)[C@@]2(O)C(O)=C3C(=O)c4c(cc5ccc(CN6CCCC6)cc5c4O)C[C@H]3C[C@@H]12 | broth dilution | ATCC27853 |  | 32 µg/mL
CCCc1nc(N(C)C)c2c(c1O)C(=O)C1=C(O)[C@]3(O)C(=O)C(C(N)=O)=C(O)[C@@H](N(C)C)[C@@H]3C[C@@H]1C2.Cl.Cl | broth dilution | ATCC27853 |  | > 32 µg/mL

Compound | test | system | conditions | MIC
C[C@@H](O)[C@H]1C(=O)N2C(C(=O)O)=C(S[C@@H]3CN[C@H](C(=O)N(C)C)C3)[C@H](C)[C@H]12 | broth dilution |  | 24 h | 0.25 µg/mL
Cc1ccc(C)n1-c1ccc(-c2nnc(-c3c(Cl)cccc3Cl)[nH]2)cc1 | broth dilution | ATCC10145 | 18 h | 62.5 µg/mL
CC(C)Oc1c(NC(=O)c2ccc(NC(=O)[C@H](CC(N)=O)NC(=O)c3ccc(NC(=O)C(C)Oc4ccccc4)cc3)cc2)ccc(C(=O)Nc2ccc(C(=O)O)cc2)c1O (stereo partly shown) |  | PA14 |  | > 64 µg/mL
O=C(CCCCCCCCCC[P+](c1ccccc1)(c1ccccc1)c1ccccc1)Nc1cc(O)c(O)c(O)c1.[Br-] | broth dilution | ATCC27853 | 18 h | > 32 µg/mL
CN(C)Cc1ccc2cc3c(c(O)c2c1)C(=O)C1=C(O)[C@]2(O)C(=O)C(C(N)=O)=C(O)[C@@H](N(C)C)[C@@H]2C[C@@H]1C3 | broth dilution | ATCC27853 |  | 32 µg/mL
CC(C)Oc1c(NC(=O)c2ccc(NC(=O)[C@H](CC(N)=O)NC(=O)c3ccc(-c4nn[nH]c4-c4ccc(C#N)cc4)cc3)cc2)ccc(C(=O)Nc2ccc(C(=O)O)cc2)c1O |  | PA14 |  | > 64 µg/mL
O=C1C[C@@H](c2ccc(O)cc2)Oc2cc(O)cc(O)c21 | broth dilution | PAO1 |  | 128 µg/mL
CC1(C)SC2C(NC(=O)C(NC(=O)C3=C(O)C(Cc4ccc(O)cc4)NC3=O)c3ccccc3)C(=O)N2C1C(=O)O (stereo not shown) |  |  |  | 25 µg/mL
CN(C)[C@@H]1C(O)=C(C(N)=O)C(=O)[C@@]2(O)C(O)=C3C(=O)c4c(O)c(NCC(C)(C)CN5CCCC5)nc(Cl)c4C[C@H]3C[C@@H]12.Cl | broth dilution | ATCC27853 |  | 32 µg/mL
CC[C@H]1OC(=O)[C@H](C)[C@@H](O[C@H]2C[C@@](C)(OC)[C@@H](O)[C@H](C)O2)[C@H](C)[C@@H](O[C@@H]2O[C@H](C)C[C@H](N(C)C)[C@H]2O)[C@](C)(O)C[C@@H](C)CN(C)[C@H](C)[C@@H](O)[C@]1(C)O | broth dilution |  |  | 100 µg/mL
Clc1ccc(-c2nc3ccccc3n2Cc2ccccc2)cc1Cl | broth dilution | ATCC27853 |  | 256 µg/mL
Cc1ccc(C)n1-c1ccc(-c2nnc(-c3ccccc3[N+](=O)[O-])[nH]2)cc1 | broth dilution | ATCC10145 | 18 h | 250 µg/mL
O=[N+]([O-])c1ccc(-c2nc3cc(Cl)ccc3[nH]2)o1 | broth dilution | ATCC27853 |  | > 64 µg/mL
O=C(CCCCCC[P+](c1ccccc1)(c1ccccc1)c1ccccc1)Nc1cc(O)c(O)c(O)c1.[Br-] | broth dilution | ATCC27853 | 18 h | > 32 µg/mL
CC(C)Oc1c(NC(=O)c2ccc(NC(=O)[C@H](CC(N)=O)NC(=O)c3ccc(NC(=O)c4ccc(N)cc4)cc3)cc2)ccc(C(=O)Nc2ccc(C(=O)O)cc2)c1O |  | PA14 |  | > 64 µg/mL
CCCCCCCCCCCC(=O)Oc1c(C)c(O)c(C(=O)/C=C/c2ccccc2)c(OC)c1C | broth dilution | ATCC27853 |  | 5000 µg/mL
CCCCCCC/C=C/C(=O)N1C(=O)/C(=C(\O)C2CCNCC2)C(=O)C1CC(C)C (stereo not shown) |  | PA01 |  | 25 µg/mL
CC(C)Oc1c(NC(=O)c2ccc(NC(=O)[C@H](CC(N)=O)NC(=O)c3ccc(NC(=O)c4ccc(C5(C(F)(F)F)N=N5)cc4)cc3)cc2)ccc(C(=O)Nc2ccc(C(=O)O)cc2)c1O |  | PA14 |  | > 64 µg/mL
